# Test results: ChEMBL document CHEMBL1154352, “Toll-like receptor 7 selective synthetic oligoribonucleotide agonists: synthesis and structure-activity relationship studies” (J Med Chem, 2009)
# Calls of active or inactive are those of the source. The calls are words filed in the database; no cut-off is given here.
# Tests used:
# [1] = target: T1, Toll-like receptor 8 (Homo sapiens) (UniProt Q9NR97); experiment: Activation of human TLR8 expressed in HEK293XL assessed as fold induction of NF-kappaB activity at 50 ug/ml after 18 hrs by reporter gene assay relative to control
# T1 sequence (whole entry): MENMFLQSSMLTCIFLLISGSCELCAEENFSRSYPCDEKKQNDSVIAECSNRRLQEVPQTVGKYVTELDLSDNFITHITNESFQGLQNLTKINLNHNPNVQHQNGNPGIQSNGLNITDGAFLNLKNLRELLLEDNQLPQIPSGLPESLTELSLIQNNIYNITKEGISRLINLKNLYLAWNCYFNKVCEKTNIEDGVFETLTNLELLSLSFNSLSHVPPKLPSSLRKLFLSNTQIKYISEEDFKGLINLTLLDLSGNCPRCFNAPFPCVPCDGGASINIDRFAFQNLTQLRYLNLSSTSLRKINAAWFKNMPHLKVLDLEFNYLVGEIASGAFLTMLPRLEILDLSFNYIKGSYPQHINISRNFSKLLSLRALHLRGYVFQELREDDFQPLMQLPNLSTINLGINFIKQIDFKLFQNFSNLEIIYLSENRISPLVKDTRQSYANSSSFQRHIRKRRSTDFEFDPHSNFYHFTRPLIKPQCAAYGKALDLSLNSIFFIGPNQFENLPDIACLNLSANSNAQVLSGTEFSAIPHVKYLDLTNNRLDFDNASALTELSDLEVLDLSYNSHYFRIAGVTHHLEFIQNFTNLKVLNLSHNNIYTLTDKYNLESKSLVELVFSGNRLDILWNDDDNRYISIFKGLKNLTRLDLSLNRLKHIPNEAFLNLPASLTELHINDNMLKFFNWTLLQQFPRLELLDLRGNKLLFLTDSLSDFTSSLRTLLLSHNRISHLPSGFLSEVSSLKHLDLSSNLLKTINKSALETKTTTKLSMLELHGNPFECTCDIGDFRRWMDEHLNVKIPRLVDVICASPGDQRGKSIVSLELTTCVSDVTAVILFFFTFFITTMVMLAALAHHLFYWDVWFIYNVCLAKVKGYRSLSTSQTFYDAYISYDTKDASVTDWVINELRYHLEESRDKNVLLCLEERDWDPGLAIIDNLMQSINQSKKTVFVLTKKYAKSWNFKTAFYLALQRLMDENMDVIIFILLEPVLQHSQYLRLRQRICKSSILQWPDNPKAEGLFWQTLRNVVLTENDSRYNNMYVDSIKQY
# Summary of the method: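 HEK293 cells stably expressing human TLR7 or TLR8, transiently transfected with SEAP reporter plasmid; medium replaced, SIMRA compounds added, 18 h incubation. Supernatant SEAP measured by QuantiBlue; expressed as fold increase in NF-κB activity over PBS control. Tabulated data at 50 μg/mL, representative of three independent experiments.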
# [2] = target: T2, Toll-like receptor 9 (Mus musculus) (UniProt Q9EQU3); experiment: Activation of mouse TLR9 expressed in HEK293 assessed as induction of NF-kappaB activity reporter gene assay; type: cell-based
# T2 sequence (whole entry): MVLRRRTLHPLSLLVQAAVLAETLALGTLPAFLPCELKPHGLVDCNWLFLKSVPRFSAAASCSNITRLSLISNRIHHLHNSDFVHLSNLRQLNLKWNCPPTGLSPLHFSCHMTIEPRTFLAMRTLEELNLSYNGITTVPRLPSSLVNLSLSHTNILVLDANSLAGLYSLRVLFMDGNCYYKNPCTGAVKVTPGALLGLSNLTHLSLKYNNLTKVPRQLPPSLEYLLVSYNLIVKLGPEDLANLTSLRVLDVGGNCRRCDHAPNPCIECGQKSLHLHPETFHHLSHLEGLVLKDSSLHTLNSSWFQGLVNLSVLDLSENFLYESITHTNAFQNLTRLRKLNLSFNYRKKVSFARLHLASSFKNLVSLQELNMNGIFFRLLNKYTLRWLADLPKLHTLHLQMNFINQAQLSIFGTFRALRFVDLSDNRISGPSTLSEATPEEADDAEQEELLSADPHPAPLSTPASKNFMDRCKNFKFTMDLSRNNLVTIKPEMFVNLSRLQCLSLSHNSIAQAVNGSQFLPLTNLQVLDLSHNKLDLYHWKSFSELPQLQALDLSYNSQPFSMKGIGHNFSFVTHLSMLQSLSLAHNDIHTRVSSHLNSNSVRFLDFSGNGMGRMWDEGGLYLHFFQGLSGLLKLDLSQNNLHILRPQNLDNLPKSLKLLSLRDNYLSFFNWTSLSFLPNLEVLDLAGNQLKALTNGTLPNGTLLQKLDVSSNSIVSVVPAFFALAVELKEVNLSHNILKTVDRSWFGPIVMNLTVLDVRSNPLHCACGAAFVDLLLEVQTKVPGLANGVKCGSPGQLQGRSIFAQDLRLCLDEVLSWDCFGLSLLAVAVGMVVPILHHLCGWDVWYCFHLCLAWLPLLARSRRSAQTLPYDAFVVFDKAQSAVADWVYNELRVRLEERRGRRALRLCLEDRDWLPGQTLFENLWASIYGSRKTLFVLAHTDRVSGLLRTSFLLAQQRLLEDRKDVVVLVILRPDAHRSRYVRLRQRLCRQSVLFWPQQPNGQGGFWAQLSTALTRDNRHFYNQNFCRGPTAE
# PBMC [3] = experiment: Immunomodulatory activity in human PBMC assessed as induction of TNFalpha at 100 ug/ml after 24 hrs; type: functional, cell-based
# Summary of the method: (§1)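 Human PBMCs plated at 5 × 10^6 cells/mL; compounds dissolved in PBS added at various concentrations, 37 °C for 24 h. Supernatant cytokines/chemokines quantified with human Luminex multiplex kit.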
# Splenocyte [4] = experiment: Immunomodulatory activity in C57BL/6 mouse splenocytes bearing TLR7 receptor assessed as IL6 release at 100 ug/ml after 24 hrs by ELISA; type: functional, cell-based
# Summary of the method: (§2)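 C57BL/6 splenocytes in RPMI 1640 with 10% FBS, penicillin/streptomycin, 2 mM L-glutamine, plated at 5 × 10^6 cells/mL; compounds in PBS added, 37 °C for 24 h. Supernatant IL-12 and IL-6 by ELISA; representative of three independent experiments.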
# [5] = Metabolic stability in human serum assessed as full length product remaining after 10 mins by HPLC; type: ADME, cell-free; details: read-out: Stability
# Summary of the method: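 About 0.5 A260 units compound in 1% human serum in PBS, 37 °C; aliquot taken at 10 min, analysed by anion-exchange HPLC for percent intact full-length product.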
# Splenocyte [6] = experiment: Immunomodulatory activity in C57BL/6 mouse splenocytes bearing TLR7 receptor assessed as IL12 release at 100 ug/ml after 24 hrs by ELISA; type: functional, cell-based; summary of the method: as §2
# PBMC [7] = experiment: Immunomodulatory activity in human PBMC assessed as induction of IFN-alpha at 100 ug/ml after 24 hrs
# [8] = target: Toll-like receptor 3 (Homo sapiens) (UniProt O15455); experiment: Activation of human TLR3 expressed in HEK293 assessed as induction of NF-kappaB activity reporter gene assay; type: cell-based
# Sequence of Toll-like receptor 3 (Homo sapiens) (O15455 whole entry): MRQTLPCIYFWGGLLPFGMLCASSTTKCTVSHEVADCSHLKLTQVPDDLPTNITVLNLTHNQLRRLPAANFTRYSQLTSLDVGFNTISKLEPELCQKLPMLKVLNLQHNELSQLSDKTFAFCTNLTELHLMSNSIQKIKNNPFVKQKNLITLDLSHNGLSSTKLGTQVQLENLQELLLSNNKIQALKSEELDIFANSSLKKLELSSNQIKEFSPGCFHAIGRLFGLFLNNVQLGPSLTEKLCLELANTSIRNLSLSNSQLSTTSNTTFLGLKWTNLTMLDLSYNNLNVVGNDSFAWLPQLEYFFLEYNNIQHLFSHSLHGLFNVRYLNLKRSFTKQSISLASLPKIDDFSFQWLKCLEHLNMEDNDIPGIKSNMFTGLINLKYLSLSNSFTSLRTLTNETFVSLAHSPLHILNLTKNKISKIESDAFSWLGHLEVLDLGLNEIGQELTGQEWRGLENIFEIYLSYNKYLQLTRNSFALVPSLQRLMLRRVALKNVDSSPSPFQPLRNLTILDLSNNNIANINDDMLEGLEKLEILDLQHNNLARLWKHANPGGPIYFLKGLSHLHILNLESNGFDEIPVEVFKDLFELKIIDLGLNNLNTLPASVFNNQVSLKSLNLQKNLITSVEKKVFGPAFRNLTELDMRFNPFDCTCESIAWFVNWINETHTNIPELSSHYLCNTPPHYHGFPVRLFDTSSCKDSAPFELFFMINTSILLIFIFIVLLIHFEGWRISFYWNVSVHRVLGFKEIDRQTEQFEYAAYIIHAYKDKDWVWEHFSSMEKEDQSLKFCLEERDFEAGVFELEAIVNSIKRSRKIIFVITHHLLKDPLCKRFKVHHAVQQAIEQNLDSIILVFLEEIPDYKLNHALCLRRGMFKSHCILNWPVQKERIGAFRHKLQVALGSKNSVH
# PBMC [9] = experiment: Immunomodulatory activity in human PBMC assessed as induction of IL12 at 100 ug/ml after 24 hrs; type: functional, cell-based; summary of the method: as §1
fold change (FC) [1],Activity [2],Activity (Splenocyte [4]),remaining at 10 min [5] [%],Activity (Splenocyte [6]),Activity [8],Structure (SMILES),Activity (PBMC [3]) [pg/mL],IFN-alpha (PBMC [7]) [pg/mL],Activity (PBMC [9]) [pg/mL]
0.6,inactive,Active,76,Active,inactive,Nc1ccn([C@@H]2O[C@H](COP(=O)(S)O[C@H]3[C@@H](O)[C@H](n4cnc5c(N)ncnc54)O[C@@H]3COP(=O)(S)O[C@H]3[C@@H](O)[C@H](n4cnc5c(N)ncnc54)O[C@@H]3CO)[C@@H](OP(=O)(S)OC[C@H]3O[C@@H](n4ccc(=O)[nH]c4=O)[C@H](O)[C@@H]3OP(=O)(S)OC[C@H]3O[C@@H](n4ccc5c(=O)[nH]c(N)nc54)[C@H](O)[C@@H]3OP(=O)(S)OC[C@H]3O[C@@H](n4cnc5c(N)ncnc54)[C@H](O)[C@@H]3OP(=O)(S)OC[C@H]3O[C@@H](n4cnc5c(N)ncnc54)[C@H](O)[C@@H]3OP(=O)(S)OC[C@H]3O[C@@H](n4ccc5c(=O)[nH]c(N)nc54)[C@H](O)[C@@H]3OP(=O)(S)OC[C@H]3O[C@@H](n4ccc(N)nc4=O)[C@H](O)[C@@H]3OP(=O)(S)OC[C@H]3O[C@@H](n4ccc(=O)[nH]c4=O)[C@H](O)[C@@H]3OP(=O)(S)OC[C@H]3O[C@@H](n4ccc5c(=O)[nH]c(N)nc54)[C@H](O)[C@@H]3OP(=O)(S)OCC(O)COP(=O)(S)O[C@H]3[C@@H](O)[C@H](n4ccc5c(=O)[nH]c(N)nc54)O[C@@H]3COP(=O)(S)O[C@H]3[C@@H](O)[C@H](n4ccc(=O)[nH]c4=O)O[C@@H]3COP(=O)(S)O[C@H]3[C@@H](O)[C@H](n4ccc(N)nc4=O)O[C@@H]3COP(=O)(S)O[C@H]3[C@@H](O)[C@H](n4ccc5c(=O)[nH]c(N)nc54)O[C@@H]3COP(=O)(S)O[C@H]3[C@@H](O)[C@H](n4cnc5c(N)ncnc54)O[C@@H]3COP(=O)(S)O[C@H]3[C@@H](O)[C@H](n4cnc5c(N)ncnc54)O[C@@H]3COP(=O)(S)O[C@H]3[C@@H](O)[C@H](n4ccc5c(=O)[nH]c(N)nc54)O[C@@H]3COP(=O)(S)O[C@H]3[C@@H](O)[C@H](n4ccc(=O)[nH]c4=O)O[C@@H]3COP(=O)(S)O[C@H]3[C@@H](O)[C@H](n4ccc(N)nc4=O)O[C@@H]3COP(=O)(S)O[C@H]3[C@@H](O)[C@H](n4cnc5c(N)ncnc54)O[C@@H]3COP(=O)(S)O[C@H]3[C@@H](O)[C@H](n4cnc5c(N)ncnc54)O[C@@H]3CO)[C@H]2O)c(=O)n1 (stereo partly drawn),3.5,28.7,240
2,inactive,Active,74,Active,inactive,Nc1ccn([C@@H]2O[C@H](COP(=O)(S)O[C@H]3[C@@H](O)[C@H](n4cnc5c(N)ncnc54)O[C@@H]3CO)[C@@H](OP(=O)(S)OC[C@H]3O[C@@H](n4ccc5c(=O)[nH]c(N)nc54)[C@H](O)[C@@H]3OP(=O)(S)OC[C@H]3O[C@@H](n4ccc(=O)[nH]c4=O)[C@H](O)[C@@H]3OP(=O)(S)OC[C@H]3O[C@@H](n4ccc5c(=O)[nH]c(N)nc54)[C@H](O)[C@@H]3OP(=O)(S)OC[C@H]3O[C@@H](n4cnc5c(N)nc(N)nc54)[C@H](O)[C@@H]3OP(=O)(S)OC[C@H]3O[C@@H](n4cnc5c(N)ncnc54)[C@H](O)[C@@H]3OP(=O)(S)OC[C@H]3O[C@@H](n4ccc5c(=O)[nH]c(N)nc54)[C@H](O)[C@@H]3OP(=O)(S)OC[C@H]3O[C@@H](n4ccc(N)nc4=O)[C@H](O)[C@@H]3OP(=O)(S)OC[C@H]3O[C@@H](n4ccc(=O)[nH]c4=O)[C@H](O)[C@@H]3OP(=O)(S)OC[C@H]3O[C@@H](n4ccc(=O)[nH]c4=O)[C@H](O)[C@@H]3OP(=O)(S)OCC(O)COP(=O)(S)O[C@H]3[C@@H](O)[C@H](n4ccc(=O)[nH]c4=O)O[C@@H]3COP(=O)(S)O[C@H]3[C@@H](O)[C@H](n4ccc(=O)[nH]c4=O)O[C@@H]3COP(=O)(S)O[C@H]3[C@@H](O)[C@H](n4ccc(N)nc4=O)O[C@@H]3COP(=O)(S)O[C@H]3[C@@H](O)[C@H](n4ccc5c(=O)[nH]c(N)nc54)O[C@@H]3COP(=O)(S)O[C@H]3[C@@H](O)[C@H](n4cnc5c(N)nc(N)nc54)O[C@@H]3COP(=O)(S)O[C@H]3[C@@H](O)[C@H](n4cnc5c(N)nc(N)nc54)O[C@@H]3COP(=O)(S)O[C@H]3[C@@H](O)[C@H](n4ccc5c(=O)[nH]c(N)nc54)O[C@@H]3COP(=O)(S)O[C@H]3[C@@H](O)[C@H](n4ccc(=O)[nH]c4=O)O[C@@H]3COP(=O)(S)O[C@H]3[C@@H](O)[C@H](n4ccc5c(=O)[nH]c(N)nc54)O[C@@H]3COP(=O)(S)O[C@H]3[C@@H](O)[C@H](n4ccc(N)nc4=O)O[C@@H]3COP(=O)(S)O[C@H]3[C@@H](O)[C@H](n4cnc5c(N)ncnc54)O[C@@H]3CO)[C@H]2O)c(=O)n1 (stereo partly drawn),165,123,864
